15 compounds from ChEMBL document CHEMBL6153131, “Rational Design and Optimization of a Potent IDO1 Proteolysis Targeting Chimera (PROTAC)” (J Med Chem, 2025) can be followed below.

A value given as a limit tells only on which side of the number the result lay.

Experiment [1] deals with T1, Protein cereblon/Indoleamine 2,3-dioxygenase 1 (Homo sapiens, UniProt P14902+Q96SW2). The experiment is described as follows: PROTAC activity at CRBN/N-terminal HiBiT-tagged IDO1 (unknown origin) transfected in human U87 cells assessed as induction of IDO1 degradation pretreated with IFN-gamma for 24 hrs followed by compound addition and measured after 24 hrs by Nano-Glo HiBiT assay. The format is cell-based. In short, it runs like this:
(§1)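 U87 cells carrying HiBiT knocked in by CRISPR/Cas9 at the IDO1 N-terminus, treated for 24 h. Degradation read as loss of luminescence. DC50 fitted from the lowest concentration up to maximal degradation, excluding hook-effect points; triplicate mean ± SD.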
Target sequence in this assay (P14902 whole entry): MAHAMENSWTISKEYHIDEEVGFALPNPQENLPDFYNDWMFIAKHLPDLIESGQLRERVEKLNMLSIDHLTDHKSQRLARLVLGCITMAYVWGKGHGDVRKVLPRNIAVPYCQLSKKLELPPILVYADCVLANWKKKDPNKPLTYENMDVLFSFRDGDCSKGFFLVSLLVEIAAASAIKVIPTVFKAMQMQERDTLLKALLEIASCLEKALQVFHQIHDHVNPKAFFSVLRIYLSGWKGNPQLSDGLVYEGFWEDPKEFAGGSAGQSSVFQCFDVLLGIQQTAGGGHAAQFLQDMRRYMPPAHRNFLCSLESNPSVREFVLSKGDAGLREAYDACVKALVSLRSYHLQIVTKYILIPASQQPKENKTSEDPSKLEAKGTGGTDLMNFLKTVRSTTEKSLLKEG
Target sequence in this assay (Q96SW2 whole entry): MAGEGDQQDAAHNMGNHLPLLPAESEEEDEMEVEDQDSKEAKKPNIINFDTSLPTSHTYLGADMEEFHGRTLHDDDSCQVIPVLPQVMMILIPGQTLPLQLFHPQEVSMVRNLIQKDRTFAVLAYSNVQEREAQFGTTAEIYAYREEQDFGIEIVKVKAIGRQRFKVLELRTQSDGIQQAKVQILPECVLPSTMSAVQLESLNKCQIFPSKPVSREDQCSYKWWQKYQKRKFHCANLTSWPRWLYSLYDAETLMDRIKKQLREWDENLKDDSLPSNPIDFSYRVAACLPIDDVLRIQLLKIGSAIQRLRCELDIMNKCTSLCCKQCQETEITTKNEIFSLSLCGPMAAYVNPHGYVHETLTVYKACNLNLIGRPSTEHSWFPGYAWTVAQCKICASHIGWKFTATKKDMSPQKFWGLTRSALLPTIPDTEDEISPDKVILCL

Experiment [2] has as its target T1, Protein cereblon/Indoleamine 2,3-dioxygenase 1. The experiment can be described thus: PROTAC activity at CRBN/N-terminal HiBiT-tagged IDO1 (unknown origin) transfected in human U87 cells assessed as induction of IDO1 degradation by measuring maximum efficacy pretreated with IFN-gamma for 24 hrs followed by compound addition and measured after 24 hrs by Nano-Glo HiBiT assay relative to control. The class given is cell-based. Summed up:
as §1
Target sequence in this assay (P14902 whole entry, looked up): as the sequence (P14902 whole entry) above
Target sequence in this assay (Q96SW2 whole entry, looked up): as the sequence (Q96SW2 whole entry) above

On to `C[C@@H](C(=O)Nc1cccc(OC2CCN(C(=O)CCN3CCN(c4ccc5c(c4)C(=O)N(C4CCC(=O)NC4=O)C5=O)CC3)CC2)c1)[C@H]1CC[C@@H](c2ccnc3ccc(F)cc32)CC1` (stereo not given in full), for which, in experiment [1], the DC50 is above 10 µM. Further, in experiment [2], the maximal response (Emax) was below 10%.
`C[C@@H](C(=O)Nc1ccc(Cl)c(OC2CCN(C(=O)CCOCCOCCNc3cccc4c3C(=O)N(C3CCC(=O)NC3=O)C4=O)CC2)c1)[C@H]1CC[C@@H](c2ccnc3ccc(F)cc32)CC1` (stereo not given in full): the DC50 in experiment [1] was above 10 µM. In addition, the maximum response (Emax) in experiment [2] is below 10%.
As for `C[C@@H](C(=O)Nc1ccc(OC2CCN(C(=O)CCOCCN3CCN(c4ccc5c(c4)C(=O)N(C4CCC(=O)NC4=O)C5=O)CC3)CC2)cc1)[C@H]1CC[C@@H](c2ccnc3ccc(F)cc32)CC1` (stereo not given in full), in experiment [1], the half-maximal degradation concentration (DC50) is above 10 µM. For the same compound, the Emax in experiment [2] is below 10%.
As for `C[C@@H](C(=O)Nc1ccc(Cl)c(OC2CCN(C(=O)CCOCCN3CCN(c4ccc5c(c4)C(=O)N(C4CCC(=O)NC4=O)C5=O)CC3)CC2)c1)[C@H]1CC[C@@H](c2ccnc3ccc(F)cc32)CC1` (stereo not given in full), the DC50 in experiment [1] was above 10 µM. For the same compound, in experiment [2], the maximal response (Emax) is below 10%.
For the compound `C[C@@H](C(=O)Nc1ccc(OC2CCN(C(=O)CN3CCC(CN4CCN(c5ccc6c(c5)C(=O)N(C5CCC(=O)NC5=O)C6=O)CC4)CC3)CC2)cc1)[C@H]1CC[C@@H](c2ccnc3ccc(F)cc32)CC1` (stereo not given in full), the 50% degradation concentration (DC50) in experiment [1] is 0.34 µM. Moreover, the maximal effect (Emax) in experiment [2] came out at 26%.
As to `C[C@@H](C(=O)Nc1cccc(OC2CCN(C(=O)CN3CCN(c4ccc5c(c4)C(=O)N(C4CCC(=O)NC4=O)C5=O)CC3)CC2)c1)[C@H]1CC[C@@H](c2ccnc3ccc(F)cc32)CC1` (stereo not given in full), the 50% degradation concentration (DC50) in experiment [1] is above 10 µM. Besides, the maximal effect (Emax) in experiment [2] is below 10%.
Take `C[C@@H](C(=O)Nc1ccc(Cl)c(OC2CCN(C(=O)CN3CCC(CN4CCN(c5cccc6c5C(=O)N(C5CCC(=O)NC5=O)C6=O)CC4)CC3)CC2)c1)[C@H]1CC[C@@H](c2ccnc3ccc(F)cc32)CC1` (stereo not given in full): the half-maximal degradation concentration (DC50) in experiment [1] is above 10 µM. Also, in experiment [2], the Emax was below 10%.
On to `C[C@@H](C(=O)Nc1ccc(Cl)c(OC2CCN(C(=O)CCOCCN3CCN(c4cccc5c4C(=O)N(C4CCC(=O)NC4=O)C5=O)CC3)CC2)c1)[C@H]1CC[C@@H](c2ccnc3ccc(F)cc32)CC1` (stereo not given in full), for which, in experiment [1], the 50% degradation concentration (DC50) is above 10 µM. Further, the Emax in experiment [2] was below 10%.
For `C[C@@H](C(=O)Nc1ccc(OC2CCN(C(=O)CN3CCC(CN4CCN(c5cccc6c5C(=O)N(C5CCC(=O)NC5=O)C6=O)CC4)CC3)CC2)cc1)[C@H]1CC[C@@H](c2ccnc3ccc(F)cc32)CC1` (stereo not given in full), in that order: above 10 µM and below 10%.
On the same counts, the results for `C[C@@H](C(=O)Nc1ccc(Cl)c(OC2CCN(C(=O)CCOCCOCCNc3ccc4c(c3)C(=O)N(C3CCC(=O)NC3=O)C4=O)CC2)c1)[C@H]1CC[C@@H](c2ccnc3ccc(F)cc32)CC1` (stereo not given in full) are above 10 µM and below 10%.
For `C[C@@H](C(=O)Nc1ccc(Cl)c(OC2CCN(C(=O)CN3CCC(N4CCN(c5ccc6c(c5)C(=O)N(C5CCC(=O)NC5=O)C6=O)CC4)CC3)CC2)c1)[C@H]1CC[C@@H](c2ccnc3ccc(F)cc32)CC1` (stereo not given in full), in that order: 0.007 µM and 51%.
On to `C[C@@H](C(=O)Nc1ccc(OC2CCN(C(=O)CCOCCOCCNc3ccc4c(c3)C(=O)N(C3CCC(=O)NC3=O)C4=O)CC2)cc1)[C@H]1CC[C@@H](c2ccnc3ccc(F)cc32)CC1` (stereo not given in full), for which, in experiment [1], the DC50 is above 10 µM. Further, in experiment [2], the Emax is below 10%.
With `C[C@@H](C(=O)Nc1ccc(OC2CCN(C(=O)CCOCCN3CCN(c4cccc5c4C(=O)N(C4CCC(=O)NC4=O)C5=O)CC3)CC2)cc1)[C@H]1CC[C@@H](c2ccnc3ccc(F)cc32)CC1` (stereo not given in full), the DC50 in experiment [1] is above 10 µM. Besides, the Emax in experiment [2] was below 10%.
Regarding `C[C@@H](C(=O)Nc1ccc(Cl)c(OC2CCN(C(=O)CN3CCC(CN4CCN(c5ccc6c(c5)C(=O)N(C5CCC(=O)NC5=O)C6=O)CC4)CC3)CC2)c1)[C@H]1CC[C@@H](c2ccnc3ccc(F)cc32)CC1` (stereo not given in full), the half-maximal degradation concentration (DC50) in experiment [1] was determined as 0.008 µM. Also, the maximum response (Emax) in experiment [2] worked out at 48%.
As for `C[C@@H](C(=O)Nc1ccc(OC2CCN(C(=O)CN3CCC(N4CCN(c5ccc6c(c5)C(=O)N(C5CCC(=O)NC5=O)C6=O)CC4)CC3)CC2)cc1)[C@H]1CC[C@@H](c2ccnc3ccc(F)cc32)CC1` (stereo not given in full), the half-maximal degradation concentration (DC50) in experiment [1] stood at 0.034 µM. Moreover, the maximal effect (Emax) in experiment [2] came out at 21%.
